ChEMBL document CHEMBL1151801, “Synthesis of new indeno[1,2-e]pyrimido[4,5-b][1,4]diazepine-5,11-diones as potential antitumor agents” (2008)

How the values were obtained:
Type in all cases: functional
CAKI-1 = assay: Antitumor activity against human Caki1 cells after 48 hrs by SRB assay; conditions: CAKI-1, 48 h
Method in brief: (§1)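 NCI in vitro human tumor cell line screen. Cells were exposed continuously to compound for 48 h at five concentration levels (100, 10, 1.0, 0.1 and 0.01). Growth was estimated by sulforhodamine B protein staining. GI50 is the concentration giving a 50% reduction in net protein increase relative to control cells over the incubation.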

A498 = assay: Antitumor activity against human A498 cells after 48 hrs by SRB assay; conditions: A498, 48 h; method in brief: as §1
786-0 = assay: Antitumor activity against human 786-0 cells after 48 hrs by SRB assay; conditions: 786-0, 48 h; method in brief: as §1
OVCAR-8 = assay: Antitumor activity against human OVCAR8 cells after 48 hrs by SRB assay; conditions: OVCAR-8, 48 h; method in brief: as §1
OVCAR-4 = assay: Antitumor activity against human OVCAR4 cells after 48 hrs by SRB assay; conditions: OVCAR-4, 48 h; method in brief: as §1
IGROV-1 = assay: Antitumor activity against human IGROV1 cells after 48 hrs by SRB assay; conditions: IGROV-1, 48 h; method in brief: as §1
U-251 = assay: Antitumor activity against human U251 cells after 48 hrs by SRB assay; conditions: U-251, 48 h
Method in brief: (§2)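 NCI in vitro human tumor cell line screen. Continuous 48 h drug exposure at five concentrations (100, 10, 1.0, 0.1 and 0.01 µM). Cell growth estimated by sulforhodamine B protein staining. GI50 defined as the concentration giving 50% reduction in net protein increase versus control cells over the incubation.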

SNB-75 = assay: Antitumor activity against human SNB75 cells after 48 hrs by SRB assay; conditions: SNB-75, 48 h; method in brief: as §1
ACHN = assay: Antitumor activity against human ACHN cells after 48 hrs by SRB assay; method in brief: as §1
SF-295 = assay: Antitumor activity against human SF295 cells after 48 hrs by SRB assay; conditions: SF-295, 48 h; method in brief: as §1
SF-268 = assay: Antitumor activity against human SF268 cells after 48 hrs by SRB assay; conditions: SF-268, 48 h; method in brief: as §1
SW-620 = assay: Antitumor activity against human SW620 cells after 48 hrs by SRB assay; conditions: SW-620, 48 h; method in brief: as §2
KM12 = assay: Antitumor activity against human KM12 cells after 48 hrs by SRB assay; conditions: KM12, 48 h; method in brief: as §1
HT-29 = assay: Antitumor activity against human HT-29 cells after 48 hrs by SRB assay; conditions: HT-29, 48 h; method in brief: as §1
HCT-15 = assay: Antitumor activity against human HCT15 cells after 48 hrs by SRB assay; conditions: HCT-15, 48 h; method in brief: as §1
HCT-116 = assay: Antitumor activity against human HCT116 cells after 48 hrs by SRB assay; conditions: HCT-116, 48 h; method in brief: as §1
HCC 2998 = assay: Antitumor activity against human HCC2998 cells after 48 hrs by SRB assay; conditions: HCC 2998, 48 h; method in brief: as §1
COLO 205 = assay: Antitumor activity against human COLO205 cells after 48 hrs by SRB assay; conditions: COLO 205, 48 h; method in brief: as §1
NCI-H522 = assay: Antitumor activity against human NCI-H522 cells after 48 hrs by SRB assay; conditions: NCI-H522, 48 h; method in brief: as §1
NCI-H23 = assay: Antitumor activity against human NCI-H23 cells after 48 hrs by SRB assay; conditions: NCI-H23, 48 h; method in brief: as §1
NCI-H226 = assay: Antitumor activity against human NCI-H226 cells after 48 hrs by SRB assay; conditions: NCI-H226, 48 h; method in brief: as §1
HOP-62 = assay: Antitumor activity against human HOP62 cells after 48 hrs by SRB assay; conditions: HOP-62, 48 h; method in brief: as §1
EKVX = assay: Antitumor activity against human EKVX cells after 48 hrs by SRB assay; method in brief: as §1
A549 = assay: Antitumor activity against human A549 cells after 48 hrs by SRB assay; conditions: A549, 48 h; method in brief: as §1
SR = assay: Antitumor activity against human SR cells after 48 hrs by SRB assay; method in brief: as §1
[1] = Antitumor activity against human […] cells after 48 hrs by SRB assay; method in brief: as §1
MOLT-4 = assay: Antitumor activity against human MOLT4 cells after 48 hrs by SRB assay; conditions: MOLT-4, 48 h; method in brief: as §1
K562 = assay: Antitumor activity against human K562 cells after 48 hrs by SRB assay; conditions: K562, 48 h; method in brief: as §1
HL-60(TB) = assay: Antitumor activity against human HL-60(TB) cells after 48 hrs by SRB assay; conditions: HL-60, 48 h; method in brief: as §1
CCRF-CEM = assay: Antitumor activity against human CCRF-CEM cells after 48 hrs by SRB assay; method in brief: as §1
UO-31 = assay: Antitumor activity against human UO31 cells after 48 hrs by SRB assay; conditions: UO-31, 48 h; method in brief: as §2
PC-3 = assay: Antitumor activity against human PC3 cells after 48 hrs by SRB assay; conditions: PC-3, 48 h; method in brief: as §1
DU-145 = assay: Antitumor activity against human DU145 cells after 48 hrs by SRB assay; conditions: DU-145, 48 h; method in brief: as §1
MCF7 = assay: Antitumor activity against human MCF7 cells after 48 hrs by SRB assay; conditions: MCF7, 48 h; method in brief: as §1
MDA-MB-231 = assay: Antitumor activity against human MDA-MB-231 cells after 48 hrs by SRB assay; conditions: MDA-MB-231, 48 h; method in brief: as §1
MDA-MB-435 = assay: Antitumor activity against human MDA-MB-435 cells after 48 hrs by SRB assay; conditions: MDA-MB-435, 48 h; method in brief: as §1
BT-549 = assay: Antitumor activity against human BT549 cells after 48 hrs by SRB assay; conditions: BT-549, 48 h; method in brief: as §1
T47D = assay: Antitumor activity against human T47D cells after 48 hrs by SRB assay; method in brief: as §2
[2] = read-out: LC50 (the source's name)

## CSc1nc2c(c(=O)[nH]1)NC1=C(C(=O)c3ccccc31)C(c1ccc(F)cc1)N2 (stereo unspecified)
CAKI-1
  GI50: 3.3 µM
  LC50: > 100 µM
A498
  GI50: 4.88 µM
  LC50: 57.7 µM
786-0
  GI50: 12.4 µM
786-0; [2]
  CC50: 60.4 µM
OVCAR-8
  GI50: 13.1 µM
  LC50 (concentration causing 50% net cell kill): 95.2 µM
OVCAR-4
  GI50: 15.4 µM
OVCAR-4; [2]
  CC50: > 100 µM
IGROV-1
  GI50: 11.3 µM
IGROV-1; [2]
  CC50: > 100 µM
U-251
  GI50: 5.43 µM
U-251; [2]
  CC50: 48.6 µM
SNB-75
  GI50: 1.46 µM
  LC50: > 100 µM
ACHN
  GI50: 11.6 µM
ACHN; [2]
  CC50: > 100 µM
SF-295
  GI50: 3.67 µM
SF-295; [2]
  CC50: > 100 µM
SF-268
  GI50: 12.7 µM
SF-268; [2]
  CC50: > 100 µM
SW-620
  GI50: 4.48 µM
  LC50: > 100 µM
KM12
  GI50: 3.77 µM
KM12; [2]
  CC50: 39.5 µM
HT-29
  GI50: 3.36 µM
  LC50: 35.1 µM
HCT-15
  GI50: 4.57 µM
  LC50 (concentration killing 50% of starting cells): > 100 µM
HCT-116
  GI50: 7.23 µM
  LC50 (50% lethal concentration): 44.7 µM
HCC 2998
  GI50: 12.2 µM
HCC 2998; [2]
  CC50: 76.1 µM
COLO 205
  GI50: 13 µM
COLO 205; [2]
  CC50: > 100 µM
NCI-H522
  GI50: 3.17 µM
NCI-H522; [2]
  CC50: > 100 µM
NCI-H23
  GI50: 13.5 µM
  LC50: > 100 µM
NCI-H226
  GI50: 15.3 µM
  LC50: > 100 µM
HOP-62
  GI50: 11.9 µM
HOP-62; [2]
  CC50: 95.6 µM
EKVX
  GI50: 18.2 µM
EKVX; [2]
  CC50: > 100 µM
A549
  GI50: 12.6 µM
A549; [2]
  CC50: > 100 µM
SR
  GI50: 6.31 µM
  LC50 (concentration killing 50% of cells): > 100 µM
[1]
  GI50: 4.2 µM
  LC50: > 100 µM
MOLT-4
  GI50: 19.5 µM
  LC50: > 100 µM
K562
  GI50: 4.05 µM
  LC50: > 100 µM
HL-60(TB)
  GI50: 6.54 µM
  LC50: > 100 µM
CCRF-CEM
  GI50: 8.16 µM
CCRF-CEM; [2]
  CC50: > 100 µM
UO-31
  GI50: 16.3 µM
UO-31; [2]
  CC50: > 100 µM
PC-3
  GI50: 7.72 µM
PC-3; [2]
  CC50: > 100 µM
DU-145
  GI50: 16.2 µM
DU-145; [2]
  CC50: > 100 µM
MCF7
  GI50: 5.18 µM
  LC50 (concentration causing 50% net cell kill): > 100 µM
MDA-MB-231
  GI50: 12.6 µM
  LC50 (lethal concentration, 50% net cell kill): > 100 µM
MDA-MB-435
  GI50: 1.65 µM
  LC50: > 100 µM
BT-549
  GI50: 8.5 µM
BT-549; [2]
  CC50: > 100 µM
T47D
  GI50: 14.2 µM
T47D; [2]
  CC50: > 100 µM
